From ChEMBL document CHEMBL1687733, “Topoisomerase I gene mutations at F270 in the large subunit and N184 in the small subunit contribute to the resistance mechanism of the unicellular parasite Leishmania donovani towards 3,3'-diindolylmethane” (Antimicrob Agents Chemother, 2009)
Changes are numbered by the printed parent chain. Activity calls are given as the source filed them.

How the values were obtained:
Leishmania donovani [1] = experiment: Antimicrobial activity against wild type Leishmania donovani AG83 transfected with drug-resistant Leishmania donovani LdDR50 topoisomerase 1 F270Lmutant in large subunit assessed as inhibition of parasite growth at 20 uM after 24 hrs by MTT assay; format: functional; settings: AG83, 24 h
Procedure, shortened: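 WT promastigotes transfected by electroporation with mutant large-subunit (pXG-HYG, hygromycin selection) and/or small-subunit (pXG-GFP2+, G418 selection) topoisomerase I genes. Grown with DIM 1–20 μM for 24 h; MTT read-out, growth as % of optical density of untreated WT parasites.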

[2] = test system: T1, Leishmania donovani [F270L]; experiment: Inhibition of recombinant drug-resistant Leishmania donovani LdDR50 topoisomerase 1b wild type small subunit and large subunit F270L mutant-mediated relaxation of supercoiled pBluescript SK(+) DNA at up to 50 uM after 30 mins using ethidium bromide staining
T1 sequence (whole entry): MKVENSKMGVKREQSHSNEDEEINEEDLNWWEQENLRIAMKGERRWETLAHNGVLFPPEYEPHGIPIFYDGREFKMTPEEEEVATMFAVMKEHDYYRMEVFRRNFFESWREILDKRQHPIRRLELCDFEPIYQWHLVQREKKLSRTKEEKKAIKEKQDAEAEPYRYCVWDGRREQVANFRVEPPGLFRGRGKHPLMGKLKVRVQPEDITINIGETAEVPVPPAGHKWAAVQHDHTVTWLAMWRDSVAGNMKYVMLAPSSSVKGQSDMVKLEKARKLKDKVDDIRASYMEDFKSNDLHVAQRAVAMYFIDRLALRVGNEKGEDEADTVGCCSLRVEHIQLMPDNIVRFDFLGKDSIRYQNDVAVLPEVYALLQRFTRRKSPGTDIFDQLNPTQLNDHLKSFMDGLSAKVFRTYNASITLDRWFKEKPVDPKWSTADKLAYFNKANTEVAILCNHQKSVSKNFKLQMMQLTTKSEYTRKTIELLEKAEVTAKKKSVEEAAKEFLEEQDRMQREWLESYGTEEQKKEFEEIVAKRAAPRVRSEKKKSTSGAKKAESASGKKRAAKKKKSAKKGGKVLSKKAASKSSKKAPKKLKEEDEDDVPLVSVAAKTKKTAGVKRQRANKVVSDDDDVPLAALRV
Procedure, shortened: (§1)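 Reconstituted recombinant enzyme (30 fmol) with 90 fmol supercoiled pBluescript SK(+) DNA (3:1 DNA:enzyme), 30 min at 37°C with DIM (1–50 μM for fully mutant enzyme; 10 μM for single-site mutants); 4% DMSO vehicle control. Products on 1% agarose, ethidium bromide (0.5 μg/ml) stained; supercoiled monomer band quantified.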

[3] = test system: T2, Leishmania donovani [K430N]; experiment: Inhibition of recombinant drug-resistant Leishmania donovani LdDR50 topoisomerase 1b wild type small subunit and large subunit K430N mutant-mediated relaxation of supercoiled pBluescript SK(+) DNA at up to 50 uM after 30 mins using ethidium bromide staining; procedure, shortened: as §1
T2 sequence (whole entry): T1 sequence (whole entry) with L270F, K430N

Leishmania donovani [4] = experiment: Inhibition of recombinant drug-resistant Leishmania donovani LdDR50 topoisomerase 1b large subunit K430N mutant and small subunit N184S mutant-mediated relaxation of supercoiled pBluescript SK(+) DNA at up to 50 uM after 30 mins using ethidium bromide staining; procedure, shortened: as §1
[5] = test system: T3, Leishmania donovani [N184S]; experiment: Inhibition of recombinant drug-resistant Leishmania donovani LdDR50 topoisomerase 1b wild type large subunit and small subunit N184S mutant-mediated relaxation of supercoiled pBluescript SK(+) DNA at up to 50 uM after 30 mins using ethidium bromide staining; procedure, shortened: as §1
T3 sequence (whole entry): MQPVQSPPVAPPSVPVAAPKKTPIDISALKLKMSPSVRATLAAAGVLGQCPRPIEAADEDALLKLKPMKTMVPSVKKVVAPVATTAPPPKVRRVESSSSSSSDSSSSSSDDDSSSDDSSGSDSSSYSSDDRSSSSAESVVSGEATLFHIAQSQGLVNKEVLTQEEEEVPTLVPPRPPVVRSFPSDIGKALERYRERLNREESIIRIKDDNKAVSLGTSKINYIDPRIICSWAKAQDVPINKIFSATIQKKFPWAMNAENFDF

[6] = test system: T4, DNA topoisomerase type IB small subunit (Leishmania donovani (strain BPK282A1)), E9B7X3 [N184S]; experiment: Effect on recombinant drug-resistant Leishmania donovani LdDR50 topoisomerase 1b small subunit N184S mutant-mediated cleavage of 25-mer duplex oligonucleotide at 5 uM after 30 mins by PAGE analysis
T4 sequence (whole entry): T3 sequence (whole entry)
Procedure, shortened: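 5′-32P-labelled 25-mer duplex (10 nM) incubated with reconstituted mutant enzyme (0.2 μM, 20-fold molar excess) and DIM 5–20 μM for 30 min (Methods 37°C; legend 23°C). Stopped with SDS, trypsin-treated, resolved on 12% denaturing polyacrylamide-urea gel; cleaved 12-mer detected by autoradiography.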

Leishmania donovani [7] = experiment: Ratio of KD for drug-resistant Leishmania donovani LdDR50 topoisomerase 1b to KD for wild type Leishmania donovani AG83 topoisomerase 1b
[8] = molecular target: DNA topoisomerase type IB small subunit (Leishmania donovani (strain BPK282A1), UniProt E9B7X3, N184S); experiment: Binding affinity to recombinant drug-resistant Leishmania donovani LdDR50 topoisomerase 1b small subunit N184S mutant after 24 hrs by equilibrium dialysis method
Procedure, shortened: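 Recombinant His-tagged subunits expressed in E. coli BL21(DE3) pLysS, purified on Ni-NTA then phosphocellulose, reconstituted 1:1. Enzyme 200 μM with DIM 1–20 μM in 20 mM Tris-HCl pH 7.5, 50 mM NaCl, 10 mM MgCl2 for 30 min at 37°C, then dialysed (12–14 kDa cutoff) 24 h at 25°C. Free DIM measured by absorbance (ε 6.6 × 10^4 M−1); KD from saturation plot.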

[9] = Binding affinity to Leishmania donovani small subunit of topoisomerase 1b

c1ccc2c(Cc3c[nH]c4ccccc34)c[nH]c2c1 [ARUNDINE]
inhibition at 20 µM (Leishmania donovani [1]): 34%
inhibition [2]: inactive
inhibition [3]: Active
inhibition (Leishmania donovani [4]): Active
inhibition [5]: Active
Activity [6]: inactive
Ratio (Leishmania donovani [7]): 25000
Kd [8]: 380 µM
Kd [9]: 0.05 µM
